Compound activity (PubChem)
Rows were chosen to be rich in hits. Some 2.3% of all compounds tested hit in one or more screens of this group.
F508del corr: correctors of CFTR F508del function in bronchial epithelial cells. CFBE cells, YFP halide quenching; stimulated with forskolin plus potentiator P3; % fluorescence drop versus neutral controls. activity (quench increase), % at 7.58 µM. actives 0.36% (n = 350,000). AID 720511;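 active means mean added fluorescence quench of at least 8% versus neutral control, with both replicates also reaching 8%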;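 further: cells transiently co-express mutant CFTR-F508del with the halide-sensitive YFP; corrector assay measuring rescue of mutant channel to the surface after 24 h compound exposure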
C2C12 statin: suppression of simvastatin myotoxicity | rescue of ATP level, % at 7.49 µM | C2C12 myotubes + simvastatin, ATP luminescence, 48 h; scaled: DMSO 0, geranylgeraniol control 100 | actives 0.78% (n = 330,000);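 active means mean ATP rescue above about 67%, or every replicate alone reaching that limit, limit read from the data, passing the limit was not always enough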;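 further: myotubes were challenged with 10 µM simvastatin during compound exposure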
ERp5 inh: inhibitors of human ERp5; ERp5 insulin aggregation, absorbance 650 nm, 90 min; inhibition, % at 9.99 µM; actives 0.05% (n = 350,000); AID 651711;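 active means mean replicate inhibition above about 25%, with every replicate also reaching it, limit read from the data, passing the limit was not always enough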
Target sequence (Q15084 whole entry, looked up): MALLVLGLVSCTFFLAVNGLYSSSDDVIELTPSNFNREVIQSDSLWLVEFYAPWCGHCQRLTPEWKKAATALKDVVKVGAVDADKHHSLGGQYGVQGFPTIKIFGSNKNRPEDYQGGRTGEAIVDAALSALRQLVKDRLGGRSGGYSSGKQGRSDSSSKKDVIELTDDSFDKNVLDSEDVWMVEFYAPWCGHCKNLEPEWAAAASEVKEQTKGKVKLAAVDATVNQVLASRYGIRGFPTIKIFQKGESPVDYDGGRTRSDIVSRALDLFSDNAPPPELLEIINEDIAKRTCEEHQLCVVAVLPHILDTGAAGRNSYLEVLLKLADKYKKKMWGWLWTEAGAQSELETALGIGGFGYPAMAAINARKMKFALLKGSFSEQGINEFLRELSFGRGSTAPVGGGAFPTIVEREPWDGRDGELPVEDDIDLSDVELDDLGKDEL
DENV2 CPE: protects cells from dengue virus 2 cytopathic effect. CPE inhibition, % at 9.99 µM. actives 1.7% (n = 350,000). DENV2-infected cells, cytopathic effect rescue, plate reader; in the data active means CPE inhibition above about 20%, passing the limit was not always enough; tested in BHK-21 cells;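 further: 0% = median of neutral control wells and 100% = median of positive control wells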
PDI inh: blocks human protein disulfide isomerase activity; P07237; PDI insulin aggregation turbidity, A650, 90 min; inhibition, % at 10 µM; actives 0.052% (n = 350,000); AID 588391;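 active means mean inhibition across replicates of 30% or more, whatever share of single replicates reach that level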
Cneo AK release: Cryptococcus neoformans lysis via adenylate kinase release; C. neoformans lysis, adenylate kinase release luminescence, 4 h; normalised: neutral wells 0, clomiphene wells 100; lysis activity, % at 15 µM; actives 0.2% (n = 360,000); AID 651654;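 active means mean lysis activity across replicates of at least 80%, whatever share of replicates individually reach that level; inactive means mean lysis activity below 80%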
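Assay system: C. neoformans cells. Amount: yeast cell density of 5 × 10^6 cells/mL. Technique: AK luminescence. Buffer or medium: YPD. Times: static 4 h at 37 °C with compound, 1 h detection. Dosing: single-point compound dose. Read-out: lysis from increased AK signal.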
Numbers without * were called inactive; ? = inconclusive; / = not tested or not shown.

SMILES	F508del corr	C2C12 statin	ERp5 inh	DENV2 CPE	PDI inh	Cneo AK release
CCC(=O)N1[C@H](CO)[C@H](c2ccc(-c3ccc(F)cc3)cc2)[C@@H]1CNC(C)=O	1	5	/	?	/	82*
COc1ccccc1-c1ccccc1[C@H]1[C@H](C#N)N(C(=O)C2CCC2)[C@H]1CO	3	/	4	50*	/	/
C[C@@H]1CN([C@H](C)CO)S(=O)(=O)c2ccc(-c3ccccc3)cc2O[C@@H]1CN(C)C(=O)C1CCCCC1	-1	-44	2	?	/	3
C[C@H]1CCCCO[C@@H](CN(C)S(=O)(=O)c2ccc(F)cc2)[C@@H](C)CN([C@@H](C)CO)C(=O)c2cc(NS(=O)(=O)c3ccc(F)cc3)ccc2O1	-1	/	/	2	/	1
C[C@H](CO)N1C[C@H](C)[C@H](CN(C)CC2CCOCC2)Oc2cc(C#CC3CC3)ccc2S1(=O)=O	0	18	3	22*	/	0
C[C@H]1CN([C@@H](C)CO)C(=O)Cc2cc(NC(=O)CCCCCC(=O)Nc3ccccc3N)ccc2O[C@@H]1CN(C)Cc1ccc(-c2ccccc2)cc1	2	133*	1	-19	/	-1
COc1ccc(S(=O)(=O)N(C)C[C@H]2Oc3c(NC(=O)c4ccncc4)cccc3C(=O)N([C@@H](C)CO)C[C@@H]2C)cc1	4	-30	0	0	/	-1
O=C(C[C@H]1CC[C@@H]2[C@H](COC[C@H](O)CN2C(=O)c2ccccc2)O1)Nc1ccc(-c2ccccc2)cc1	-2	34	-2	55*	/	-6
C[C@@H]1CCCCO[C@@H](CN(C)Cc2ccc(Cl)c(Cl)c2)[C@@H](C)CN([C@H](C)CO)C(=O)c2cc(NS(=O)(=O)c3ccc(Cl)cc3)ccc2O1	2	/	2	79*	/	1
O=S(=O)(N[C@H]1CC[C@H](CCn2cc(-c3ccccc3F)nn2)O[C@@H]1CO)c1ccc(F)cc1	0	/	2	7	/	/
C=CC(C)(C)c1[nH]cnc1/C=C1\NC(=O)C(C(C)C)NC1=O (stereo not drawn)	8.5*	-14	-3	?	/	6
CN1C(=O)c2cc(NC(=O)NC3CCCC3)ccc2OC[C@H]2O[C@H](CC(=O)O)CC[C@H]21	-1	13	-3	8	/	-1
C[C@H](CO)N1C[C@H](C)[C@@H](CN(C)CC2CC2)Oc2c(NC(=O)Nc3ccc(F)cc3)cccc2C1=O	1	17	-6	15	/	-8
N#C[C@@H]1[C@H](c2ccc(-c3ccccc3F)cc2)[C@@H](CO)N1C(=O)C1CC1	6	6	3	37*	/	4
Cc1ccccc1C(=O)OCC(=O)N1CC(=O)Nc2ccccc21	/	2	7	-8	-4	-1
CC(C)(C)C1CCC(=O)N(CCOc2ccccc2)CC1 (stereo not drawn)	-2	-2	-2	66*	-3	-1
C[C@@H]1CN([C@H](C)CO)C(=O)Cc2cc(NC(=O)Nc3ccccc3)ccc2O[C@@H]1CN(C)C(=O)NC1CCCCC1	-2	1	3	35*	/	5
CCC(=O)N1C[C@@H]2[C@H](c3ccccc31)[C@H](CO)N2Cc1ccccc1OC	-1	-30	0	35*	/	1
CC(=O)N(C)C[C@@H]1Oc2cc(-c3ccc(F)cc3)ccc2S(=O)(=O)N([C@H](C)CO)C[C@@H]1C	1	3	-6	0	/	6
COCC(=O)N1CC[C@H]2[C@@H]1c1cc(-c3ccc(F)cc3)ccc1N(C)[C@H]2CO	-1	-14	0	-16	/	-21
O=CNc1cc(-c2ccsc2)cn2c(-c3ccccc3)cnc12	4	0	-3	?	-4	146*
O=C(Cc1cccnc1)N1CC[C@H]2[C@H](CO)Nc3ccc(C#Cc4cccc(F)c4)cc3[C@H]21	0	/	3	62*	/	/
CC(=O)N1c2ccc(S(=O)(=O)NCCC(=O)N3CCCC(C)C3)cc2CC1C (stereo not drawn)	-3	-30	-30	35*	5	2
CO[C@@H]1CN(C)C(=O)c2cc(NS(C)(=O)=O)ccc2OC[C@H](C)N(C(=O)c2ccc3c(c2)OCO3)C[C@@H]1C	-1	-9	3	-9	/	-1
O=C(CNC(=O)Cc1ccccc1)N=Nc1c(O)[nH]c2ccccc12	-1	9	5	-4	0	0
SMILES	F508del corr	C2C12 statin	ERp5 inh	DENV2 CPE	PDI inh	Cneo AK release
O=C(NC1CCCC1)[C@H]1[C@H](CO)[C@H]2Cn3c(cccc3=O)[C@@H]1N2Cc1cc(F)ccc1F	-1	19	-5	6	/	2
CCCNC(=O)c1cc2c(c(-c3cccc(-c4ccccc4F)c3)n1)[C@H](CCO)N(C(=O)CC1CC1)C2	-2	/	1	82*	/	/
COc1cc(NC(=O)CSc2c3c(nc4ccccc24)CCC3)cc(OC)c1OC	0	/	0	70*	13	-2
COc1ccc([C@H]2N[C@]3(CCCN(Cc4ccc(C)cc4)C3=O)[C@H]3C(=O)N(C)C(=O)[C@@H]23)cc1	-2	0	0	5	3	-3
Cc1noc(C)c1NC(=O)N(C)C[C@H]1Oc2ccc(NC(=O)Nc3cccc4ccccc34)cc2CC(=O)N([C@H](C)CO)C[C@H]1C	3	17	-1	1	/	0
O=C(COC(=O)C1CC2C=CC1C2)NCc1ccc(F)cc1 (stereo not drawn)	/	/	/	/	-5	3
COc1ccc(NC(=O)N(C)C[C@H]2Oc3ccc(NC(=O)NC(C)C)cc3C(=O)N([C@H](C)CO)C[C@H]2C)cc1	-5	-1	-1	34*	/	0
O=C(N/N=C/c1ccccn1)c1cccc([N+](=O)[O-])c1	-2	/	-3	7	3	/
C[C@H](CO)N1C[C@H](C)[C@@H](CN(C)Cc2ccc3c(c2)OCO3)Oc2ccc(N(C)C)cc2C1=O	-1	24	0	23*	/	0
O=C(N[C@H]1C=C[C@H](CC(=O)N2CCCCC2)O[C@@H]1CO)c1ccc2c(c1)OCO2	0	-9	5	3	/	-4
CO[C@@H]1CN(C)C(=O)c2cc(NC(C)=O)ccc2OC[C@@H](C)N(C(=O)c2cnccn2)C[C@H]1C	2	-5	-5	3	/	0
CO[C@@H]1CN(C)C(=O)c2cc(NS(C)(=O)=O)ccc2OC[C@H](C)N(CC2CC2)C[C@@H]1C	1	-4	-1	-2	/	10
COc1ccc(NC(=O)N(C)C[C@H]2Oc3cc(C#CCC(C)C)ccc3S(=O)(=O)N([C@@H](C)CO)C[C@@H]2C)cc1	2	-9	9	3	/	0
C[C@@H]1CCCCO[C@@H](CN(C)C(=O)Nc2cccc3ccccc23)[C@@H](C)CN([C@@H](C)CO)C(=O)c2cc(NS(=O)(=O)c3ccc(Cl)cc3)ccc2O1	-2	-13	-8	-4	/	2
Cc1c(CCC(=O)N[C@@H](CC(C)C)C(=O)O)c(=O)oc2cc3oc4c(c3cc12)CCCC4	1	1	-1	1	38*	-1
COc1ccc(OC)c(S(=O)(=O)N2CCN(c3c(C)cccc3C)CC2)c1	-4	10	-13	27*	/	-4
